According to ChEMBL document CHEMBL1143594, “Selective estrogen receptor modulators in the ruthenocene series. Synthesis and biological behavior” (J Med Chem, 2005):

Columns and labels:
[1] = molecular target: Estrogen receptor beta (Homo sapiens) (UniProt Q92731); assay: Relative binding affinity for Estrogen receptor beta
[2] = Octanol-water partition coefficient (logP) of the compound measured by RP-HPLC; format: physicochemical
In short: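 Reverse-phase HPLC capacity factors measured in an organic phase of 85%-60% methanol containing 0.25% octanol, against an aqueous phase of 0.15% n-decylamine in 0.02 M MOPS pH 7.4 made with octanol-saturated water. Extrapolated to 100% aqueous to give kNw. log Po/w = 0.13418 + 0.98452 log kNw.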

Chain of Estrogen receptor beta (Homo sapiens) (Q92731 whole entry): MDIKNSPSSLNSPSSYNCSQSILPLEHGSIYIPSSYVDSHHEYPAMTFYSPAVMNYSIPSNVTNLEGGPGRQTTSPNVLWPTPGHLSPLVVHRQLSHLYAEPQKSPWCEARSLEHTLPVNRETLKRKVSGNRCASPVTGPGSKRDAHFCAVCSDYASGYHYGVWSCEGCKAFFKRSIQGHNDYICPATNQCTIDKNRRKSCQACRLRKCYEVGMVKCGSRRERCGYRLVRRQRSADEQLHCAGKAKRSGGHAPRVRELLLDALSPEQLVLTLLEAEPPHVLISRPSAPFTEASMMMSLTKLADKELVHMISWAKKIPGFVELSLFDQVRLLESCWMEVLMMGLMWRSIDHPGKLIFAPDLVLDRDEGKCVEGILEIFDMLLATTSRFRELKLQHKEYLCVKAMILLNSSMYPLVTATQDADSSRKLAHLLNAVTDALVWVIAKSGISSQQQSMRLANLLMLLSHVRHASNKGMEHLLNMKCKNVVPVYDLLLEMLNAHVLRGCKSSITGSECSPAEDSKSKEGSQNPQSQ

| Structure (SMILES) | relative binding affinity (RBA) [1] | logP [2] |
| --- | --- | --- |
| CC/C(=C(/c1ccc(O)cc1)c1ccc(OCCN(C)C)cc1)c1ccccc1 [listing 1 of 3 here] | 18.5 | – |
| CC/C(=C(/c1ccc(O)cc1)c1ccc(OCCN(C)C)cc1)c1ccccc1 [listing 2 of 3 here] | – | 3.4 |
| CC/C(=C(/c1ccc(O)cc1)c1ccc(OCCN(C)C)cc1)c1ccccc1 [listing 3 of 3 here] | – | 3.2 |
| C[C@]12CC[C@@H]3c4ccc(O)cc4CC[C@H]3[C@@H]1CC[C@@H]2O [ESTRADIOL] | 100 | 3.5 |
